From ChEMBL document CHEMBL5030540 (J Med Chem, 2021)
Calls of active or inactive are those of the source.

How the values were obtained:
Mu-type opioid receptor [1] = biological target: T1, Mu-type opioid receptor (Homo sapiens, UniProt P35372); assay: Agonist activity at human MOR expressed in HEK293T cells assessed as inhibition of forskolin-stimulated cAMP accumulation incubated for 30 mins by Glo-sensor cAMP assay; type: functional, cell-based
Summary of the method: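 HEK293T cells transiently co-transfected with human MOR and a luciferase-based cAMP biosensor. Gαi-mediated cAMP inhibition read by luminescence. EC50 given as pEC50 ± SEM, triplicate runs.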

Mu-type opioid receptor [2] = biological target: T1, Mu-type opioid receptor; assay: Agonist activity at human MOR expressed in HEK-293T cells assessed as inhibition of forskolin-stimulated cAMP accumulation incubated for 30 mins by Glo-sensor cAMP assay relative to DAMGO; type: functional, cell-based; conditions: HEK293T
Summary of the method: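 HEK293T cells transiently co-transfected with human MOR and a luciferase-based cAMP biosensor. Gαi-mediated cAMP inhibition read by luminescence. […] EC50 given as pEC50 ± SEM, triplicate runs.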

Mu-type opioid receptor [3] = biological target: T1, Mu-type opioid receptor; assay: Agonist activity at human MOR receptor expressed in HTLA cells co-expressing TEV-fused-beta-arrestin2 assessed as induction of beta-arrestin2 recruitment by Tango assay relative to DAMGO; type: functional, cell-based
Summary of the method: (§1)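 HTLA cells expressing TEV-fused β-arrestin2 transiently transfected with a human MOR Tango construct. β-arrestin2 recruitment measured. […] Mean pEC50 ± SEM and Emax% ± SEM from triplicate runs.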

[4] = Toxicity in C57BL/6 mouse model assessed as conditioned place preference at 10 mg/kg, IP; type: organism-based; conditions: in vivo
Summary of the method: (§2)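 Counterbalanced two-compartment place conditioning in C57BL/6J mice. […] Time on drug-paired side over a 20 min test compared with preconditioning by Welch-corrected t test.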

[5] = Toxicity in C57BL/6 mouse model assessed as charcoal distance travel at 15 mg/kg, sc measured after 3 hrs by gastrointestinal transit assay (reference value: 29.5 +/- 1 cm); type: organism-based; conditions: in vivo
Mu-type opioid receptor [6] = biological target: T1, Mu-type opioid receptor; assay: Agonist activity at human MOR receptor expressed in HTLA cells co-expressing TEV-fused-beta-arrestin2 assessed as induction of beta-arrestin2 recruitment by Tango assay; type: functional, cell-based; summary of the method: as §1
Mu-type opioid receptor [7] = biological target: T1, Mu-type opioid receptor; assay: Agonist activity at human MOR expressed in CHO-K1 cells co-expressing beta-arrestin2 assessed as beta-arrestin2 EFC recruitment measured after 90 mins by PathHunter assay; type: functional, cell-based
Summary of the method: (§3)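 CHO-K1 cells stably expressing human μOR grown to confluency and seeded overnight at 37 °C, 5% CO2. 5× dilution series of compound in Opti-MEM added for 90 min at 37 °C. Detection reagent then added for 60 min at room temperature in the dark, and chemiluminescence read.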

Mu-type opioid receptor [8] = biological target: T1, Mu-type opioid receptor; assay: Agonist activity at human MOR expressed in CHO-K1 cells co-expressing beta-arrestin2 assessed as beta-arrestin2 EFC recruitment measured after 90 mins by PathHunter assay relative to control; type: functional, cell-based; summary of the method: as §3
Mu-type opioid receptor [9] = biological target: T1, Mu-type opioid receptor; assay: Displacement of [3H]-DAMGO from mu opioid receptor (unknown origin) expressed in CHO cells at 10 uM; type: cell-based
Mu-type opioid receptor [10] = biological target: T1, Mu-type opioid receptor; assay: Partial agonist activity at human MOR expressed in HEK293T cells co-expressing Galpha-RLuc8:Gbeta:Ggamma-GFP2 assessed as maximal Gi-1 activation measured after 15 mins by BRET assay relative to control; type: functional, cell-based; conditions: filed as partial agonist
[11] = biological target: GABA-A receptor; anion channel (Rattus norvegicus) (UniProt O09028+P15431+P18506+P18508+P19969+P20236+P23574+P23576+P28471+P28473+P30191+P62813+P63079+P63138+Q91ZM7+Q9ES14); assay: Partial agonist activity at GABAA receptor in rat brain slice assessed as induction of receptor-mediated inhibitory postsynaptic current at 10 uM by Whole cell electrophysiology; type: tissue-based; conditions: filed as partial agonist
Summary of the method: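 Horizontal VTA slices (200 μm) from male Sprague–Dawley rats. Whole-cell voltage clamp at −70 mV, 33 °C, KCl internal. GABAA IPSCs isolated with 10 μM DNQX and evoked by paired pulses every 10 s. Drug (10 μM) bath applied. Mean IPSC amplitude at minutes 4–7 of drug compared with the 4 min baseline.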

[12] = biological target: Voltage-dependent L-type calcium channel subunit alpha-1C (Rattus norvegicus, UniProt P22002); assay: Displacement of [3H]Diltiazem from Cav1.2 in rat brain at 10 uM incubated for 120 mins by radiometric scintillation counting analysis; type: tissue-based; conditions: 2 h
Voltage-dependent L-type calcium channel subunit alpha-1C, sequence (P22002 whole entry): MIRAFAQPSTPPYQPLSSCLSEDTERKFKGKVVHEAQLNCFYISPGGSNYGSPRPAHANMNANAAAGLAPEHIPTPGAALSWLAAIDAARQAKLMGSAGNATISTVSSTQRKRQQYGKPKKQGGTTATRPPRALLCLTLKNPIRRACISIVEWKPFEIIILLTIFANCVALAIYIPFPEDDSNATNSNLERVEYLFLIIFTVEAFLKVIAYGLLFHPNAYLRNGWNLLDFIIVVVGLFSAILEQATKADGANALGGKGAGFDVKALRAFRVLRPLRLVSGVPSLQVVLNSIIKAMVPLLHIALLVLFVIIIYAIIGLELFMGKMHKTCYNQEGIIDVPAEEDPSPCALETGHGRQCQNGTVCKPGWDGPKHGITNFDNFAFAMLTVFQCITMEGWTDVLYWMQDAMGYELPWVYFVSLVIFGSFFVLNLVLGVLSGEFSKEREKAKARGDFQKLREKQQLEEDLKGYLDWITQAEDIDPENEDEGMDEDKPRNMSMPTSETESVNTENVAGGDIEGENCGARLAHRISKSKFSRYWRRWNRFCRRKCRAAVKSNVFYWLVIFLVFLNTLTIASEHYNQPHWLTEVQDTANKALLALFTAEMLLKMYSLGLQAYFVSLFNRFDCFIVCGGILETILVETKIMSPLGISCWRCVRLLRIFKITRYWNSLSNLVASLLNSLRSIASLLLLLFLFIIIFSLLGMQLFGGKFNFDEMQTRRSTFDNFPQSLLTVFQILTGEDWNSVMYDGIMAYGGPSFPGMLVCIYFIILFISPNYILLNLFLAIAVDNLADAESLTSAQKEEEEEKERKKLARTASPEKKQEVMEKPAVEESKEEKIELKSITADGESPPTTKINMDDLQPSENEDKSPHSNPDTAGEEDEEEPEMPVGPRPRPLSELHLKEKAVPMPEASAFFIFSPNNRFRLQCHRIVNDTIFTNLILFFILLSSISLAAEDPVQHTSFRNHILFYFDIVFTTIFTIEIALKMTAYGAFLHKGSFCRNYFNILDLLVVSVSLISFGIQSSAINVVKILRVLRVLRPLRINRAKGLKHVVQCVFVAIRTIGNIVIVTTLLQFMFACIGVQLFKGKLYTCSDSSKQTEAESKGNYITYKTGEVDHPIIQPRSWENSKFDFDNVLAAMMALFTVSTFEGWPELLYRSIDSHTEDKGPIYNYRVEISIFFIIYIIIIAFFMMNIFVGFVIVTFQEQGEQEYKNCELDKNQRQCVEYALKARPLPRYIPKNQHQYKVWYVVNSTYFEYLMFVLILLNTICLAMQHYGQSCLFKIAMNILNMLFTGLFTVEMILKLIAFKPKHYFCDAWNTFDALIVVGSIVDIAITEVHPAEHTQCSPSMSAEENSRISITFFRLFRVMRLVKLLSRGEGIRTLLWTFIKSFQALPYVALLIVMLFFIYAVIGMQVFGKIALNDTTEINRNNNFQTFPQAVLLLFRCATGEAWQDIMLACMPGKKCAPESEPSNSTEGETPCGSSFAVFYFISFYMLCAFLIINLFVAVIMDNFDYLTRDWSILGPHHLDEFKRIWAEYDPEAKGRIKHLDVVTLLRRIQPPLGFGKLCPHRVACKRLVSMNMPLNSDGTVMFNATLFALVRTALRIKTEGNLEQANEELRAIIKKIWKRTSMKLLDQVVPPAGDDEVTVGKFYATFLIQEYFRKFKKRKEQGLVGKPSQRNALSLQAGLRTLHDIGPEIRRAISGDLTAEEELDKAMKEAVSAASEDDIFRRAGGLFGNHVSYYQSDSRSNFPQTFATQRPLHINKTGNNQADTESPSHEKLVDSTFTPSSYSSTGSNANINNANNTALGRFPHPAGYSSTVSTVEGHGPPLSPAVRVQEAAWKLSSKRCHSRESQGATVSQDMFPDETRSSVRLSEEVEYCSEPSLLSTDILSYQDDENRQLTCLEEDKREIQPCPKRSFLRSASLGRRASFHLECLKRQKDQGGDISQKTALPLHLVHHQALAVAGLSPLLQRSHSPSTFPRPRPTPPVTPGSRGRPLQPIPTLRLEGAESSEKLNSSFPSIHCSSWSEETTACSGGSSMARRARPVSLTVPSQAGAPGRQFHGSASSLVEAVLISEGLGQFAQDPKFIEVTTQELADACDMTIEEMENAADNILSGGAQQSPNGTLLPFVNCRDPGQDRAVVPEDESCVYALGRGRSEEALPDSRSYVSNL

[13] = Toxicity in C57BL/6 mouse model assessed as hyperlocomotion at 15 times of ED50 for antinociceptive effect; conditions: in vivo
Summary of the method: (§4)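 Mice habituated 60 min in sealed CLAMS cages, dosed sc, and confined 5 min later. Respiration rate measured by pressure transducer and ambulation by infrared beam breaks, every 20 min. […] Expressed as % vehicle. Two-way ANOVA with Dunnett's test.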

Mu-type opioid receptor [14] = biological target: T1, Mu-type opioid receptor; assay: Partial agonist activity at human MOR expressed in HEK293T cells co-expressing Galpha-RLuc8:Gbeta:Ggamma-GFP2 assessed as Galpha-i/o activation measured after TRUPATH assay; type: functional, cell-based; conditions: filed as partial agonist
[15] = biological target: Mu-type opioid receptor (Mus musculus) (UniProt P42866); assay: Partial agonist activity at mouse MOR expressed in HEK293T cells assessed as Nb33 recruitment by BRET assay relative to control; type: functional, cell-based
Mu-type opioid receptor (Mus musculus), sequence (P42866 whole entry): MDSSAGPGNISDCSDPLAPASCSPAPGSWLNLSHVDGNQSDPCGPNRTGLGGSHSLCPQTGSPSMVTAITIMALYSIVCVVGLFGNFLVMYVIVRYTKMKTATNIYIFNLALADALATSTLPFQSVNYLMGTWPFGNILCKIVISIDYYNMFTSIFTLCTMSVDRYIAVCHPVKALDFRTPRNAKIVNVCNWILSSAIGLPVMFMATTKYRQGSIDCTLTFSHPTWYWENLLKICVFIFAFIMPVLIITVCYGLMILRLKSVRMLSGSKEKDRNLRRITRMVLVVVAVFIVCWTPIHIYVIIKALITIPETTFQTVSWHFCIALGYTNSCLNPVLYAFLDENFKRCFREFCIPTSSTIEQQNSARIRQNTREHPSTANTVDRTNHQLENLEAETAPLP
Summary of the method: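 HEK293T cells transfected with murine MOR-NanoLuc (1 μg) and Nb33-Venus (4 μg) using PEI and used 48 h later. Cells in PBS given coelenterazine H (5 μM), ligand added at 5 min, BRET read 10 min later. Three-parameter fit; ≥3 independent trials in triplicate.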

Mus musculus [16] = assay: Antinociceptive activity in sc dosed C57BL/6 mouse model assessed as increase in tail withdrawal latency measured at 20 mins by […] withdrawal assay; type: functional; conditions: C57BL/6, sc
Summary of the method: (§5)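 C57BL/6J mice given compound sc or po. 55 °C warm-water tail withdrawal with baseline latency taken first, then measured every 10 min, 15 s cutoff. % antinociception = 100 × (test − baseline)/(15 − baseline). sc doses 1, 3, 10 mg/kg (n = 8). po dose 10 mg/kg (n = 13). ED50 with 95% CI.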

Mus musculus [17] = assay: Antinociceptive activity in sc dosed C57BL/6 MOR knock out mouse model assessed as increase in tail withdrawal latency measured at 20 mins by radiant heat withdrawal assay; type: functional, organism-based
Mus musculus [18] = assay: Antinociceptive activity in C57BL/6 mouse model assessed as measuring increase in tail withdrawal latency at 10 mg/kg, po at 55 degC measured at 30 mins peak time point by […] withdrawal assay; type: functional; conditions: 0.5 h; summary of the method: as §5
[19] = Toxicity in C57BL/6 mouse model assessed as conditioned place preference at 15 mg/kg, sc; type: organism-based; conditions: in vivo; summary of the method: as §2
[20] = Toxicity in C57BL/6 mouse model assessed as conditioned place aversion at 15 mg/kg, sc; type: organism-based; conditions: in vivo; summary of the method: as §2
[21] = Toxicity in C57BL/6 mouse model assessed as respiratory depression at 15 times of ED50 for antinociceptive effect; conditions: in vivo; summary of the method: as §4
Mus musculus [22] = assay: Antinociceptive activity in C57BL/6 mouse model assessed as measuring increase in tail withdrawal latency at 10 mg/kg, sc at 55 degC measured at 20 mins peak time point by […] withdrawal assay; type: functional; summary of the method: as §5

T1 sequence (P35372 whole entry): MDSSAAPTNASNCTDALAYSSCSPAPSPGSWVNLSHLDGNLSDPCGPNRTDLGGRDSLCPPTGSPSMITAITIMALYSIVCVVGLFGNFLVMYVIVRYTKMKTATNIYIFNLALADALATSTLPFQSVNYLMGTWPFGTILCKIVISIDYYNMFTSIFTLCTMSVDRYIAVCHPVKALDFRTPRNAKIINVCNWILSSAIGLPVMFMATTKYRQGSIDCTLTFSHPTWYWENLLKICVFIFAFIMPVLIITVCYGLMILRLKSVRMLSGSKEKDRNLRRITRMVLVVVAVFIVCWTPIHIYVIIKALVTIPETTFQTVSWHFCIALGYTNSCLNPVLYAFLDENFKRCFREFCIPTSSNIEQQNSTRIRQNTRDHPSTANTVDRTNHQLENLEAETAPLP

CC[C@@H]1CN2CC[C@@]3(O)C(=Nc4c(-c5ccoc5)ccc(OC)c43)[C@@H]2C[C@@H]1/C(=C\OC)C(=O)OC
EC50 (Mu-type opioid receptor [1]): 1.56 µM
Emax (Mu-type opioid receptor [2]; filed as agonist): 61.8%
Emax (Mu-type opioid receptor [3]; HTLA230): < 20%

CN1CC[C@]23c4c5ccc(O)c4O[C@H]2[C@@H](O)C=C[C@H]3[C@H]1C5 [MORPHINE]
Activity [4]: Toxic
Activity [5]: 5.07 cm

CC[C@@H]1CN2CCc3c([nH]c4cccc(-c5ccccc5)c34)[C@@H]2C[C@@H]1/C(=C\OC)C(=O)OC
EC50 (Mu-type opioid receptor [1]): 0.0832 µM
Emax (Mu-type opioid receptor [2]; filed as agonist): 46.1%
Emax (Mu-type opioid receptor [3]; HTLA230): < 20%

CC[C@@H]1CN2CCc3c([nH]c4cccc(C)c34)[C@@H]2C[C@@H]1/C(=C\OC)C(=O)OC
EC50 (Mu-type opioid receptor [1]): 0.0829 µM
Emax (Mu-type opioid receptor [2]; filed as agonist): 97.1%
Emax (Mu-type opioid receptor [3]; HTLA230): < 20%

CC[C@@H]1CN2CCc3c([nH]c4c(-c5ccoc5)ccc(OC)c34)[C@@H]2C[C@@H]1/C(=C\OC)C(=O)OC
EC50 (Mu-type opioid receptor [1]): 0.186 µM
Emax (Mu-type opioid receptor [2]; filed as agonist): 78.2%
Emax (Mu-type opioid receptor [3]; HTLA230): < 20%

CC[C@@H]1CN2CCc3c([nH]c4c(C)ccc(OC)c34)[C@@H]2C[C@@H]1/C(=C\OC)C(=O)OC
EC50 (Mu-type opioid receptor [1]): 0.0714 µM
Emax (Mu-type opioid receptor [2]; filed as agonist): 83.9%
Emax (Mu-type opioid receptor [3]; HTLA230): < 20%

CC[C@@H]1CN2CCc3c([nH]c4ccc(-c5ccoc5)c(OC)c34)[C@@H]2C[C@@H]1/C(=C\OC)C(=O)OC
EC50 (Mu-type opioid receptor [1]): 0.0859 µM
Emax (Mu-type opioid receptor [2]; filed as agonist): 90.8%
Emax (Mu-type opioid receptor [3]; HTLA230): < 20%

CC[C@@H]1CN2CCc3c([nH]c4ccc(-c5ccccc5)c(OC)c34)[C@@H]2C[C@@H]1/C(=C\OC)C(=O)OC
EC50 (Mu-type opioid receptor [1]): 3.76 µM
Emax (Mu-type opioid receptor [2]; filed as agonist): 73.9%
Emax (Mu-type opioid receptor [3]; HTLA230): < 20%

CC[C@@H]1CN2CCc3c([nH]c4c(-c5ccccc5)ccc(OC)c34)[C@@H]2C[C@@H]1/C(=C\OC)C(=O)OC
EC50 (Mu-type opioid receptor [1]): 1.11 µM
Emax (Mu-type opioid receptor [2]; filed as agonist): 50.4%
Emax (Mu-type opioid receptor [3]; HTLA230): < 20%

CC[C@@H]1CN2CC[C@@]3(O)C(=Nc4cccc(-c5ccoc5)c43)[C@@H]2C[C@@H]1/C(=C\OC)C(=O)OC
EC50 (Mu-type opioid receptor [1]): 0.00725 µM
Emax (Mu-type opioid receptor [2]; filed as partial agonist): 106%
EC50 (Mu-type opioid receptor [6]): 11 µM
Emax (Mu-type opioid receptor [3]; HTLA230, filed as partial agonist): 45%
Emax (Mu-type opioid receptor [7]): 31%
Emax (Mu-type opioid receptor [8]): < 20%
Ki (Mu-type opioid receptor [9]): 0.006 µM
Emax (Mu-type opioid receptor [10]): 60%
Activity [11]: Active
Activity [12]: Active
Activity [13]: Non-Toxic
Activity (Mu-type opioid receptor [14]): Active
Emax [15]: 20%
ED50 (Mus musculus [16]): 3.05 mg/kg
Activity (Mus musculus [17]): Active
MPE (Mus musculus [18]): 87%
Activity [19]: Non-Toxic
Activity [20]: Non-Toxic
Activity [4]: Toxic
Activity [5]: 30.8 cm
Activity [21]: Non-Toxic
MPE (Mus musculus [22]): 100%

CC[C@@H]1CN2CC[C@@]3(O)C(=Nc4ccc(-c5ccoc5)c(OC)c43)[C@@H]2C[C@@H]1/C(=C\OC)C(=O)OC
EC50 (Mu-type opioid receptor [1]): 0.535 µM
Emax (Mu-type opioid receptor [2]; filed as agonist): 100%
EC50 (Mu-type opioid receptor [6]): 8.04 µM
Emax (Mu-type opioid receptor [3]; HTLA230): 31.3%
